# ChEMBL document CHEMBL1629601, “In vitro susceptibility of field isolates of Leishmania donovani to Miltefosine and amphotericin B: correlation with sodium antimony gluconate susceptibility and implications for treatment in areas of endemicity” (2009)
# Key:
# Assay type in all cases: functional
# Leishmania donovani [1] = assay: Decrease in LdRoS3 gene expression in Leishmania donovani K111 by RT-PCR method
# In short: (§1)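 VL field isolates of L. donovani. Transcript levels of LdMT or LdRos3 were measured by real-time RT-PCR with SYBR green and analysed by the 2−ΔΔCt method. The expression index is the ratio of gene expression to that of the standard L. donovani strain LdAG83, and a decrease is relative to LdAG83. Values are means of three independent experiments.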
# Leishmania donovani [2] = assay: Decrease in LdMT gene expression in Leishmania donovani K149 by RT-PCR method
# In short: (§2)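 LdMT transcript levels were measured by real-time RT-PCR with SYBR green and analysed by the 2−ΔΔCt method. They are expressed as an expression index, the ratio relative to reference strain LdAG83, and are the mean of three independent experiments.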
# Leishmania donovani [3] = assay: Antimicrobial activity against Leishmania donovani K192 promastigote; settings: read-out: ED50 (the source's name)
# Leishmania donovani [4] = assay: Antimicrobial activity against Leishmania donovani K429 promastigote; settings: read-out: ED50 (the source's name)
# Leishmania donovani [5] = assay: Decrease in LdRoS3 gene expression in Leishmania donovani K251 by RT-PCR method; in short: as §1
# Leishmania donovani [6] = assay: Decrease in LdMT gene expression in Leishmania donovani K80 by RT-PCR method; in short: as §1
# Leishmania donovani [7] = assay: Antimicrobial activity against Leishmania donovani K132 amastigote; settings: read-out: ED50 (the source's name)
# Leishmania donovani [8] = assay: Decrease in LdMT gene expression in Leishmania donovani K216 by RT-PCR method; in short: as §1
# Leishmania donovani [9] = assay: Antimicrobial activity against Leishmania donovani K59M20 amastigote; settings: read-out: ED50 (the source's name)
# Leishmania donovani [10] = assay: Decrease in LdRoS3 gene expression in Leishmania donovani K149 by RT-PCR method; in short: as §1
# Leishmania donovani [11] = assay: Decrease in LdRoS3 gene expression in Leishmania donovani K439 by RT-PCR method; in short: as §1
# Leishmania donovani [12] = assay: Decrease in LdRoS3 gene expression in Leishmania donovani K417M20 by RT-PCR method
# In short: (§3)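 MIL-resistant M20 parasites were generated by raising the MIL concentration stepwise up to 20 μg/ml. LdMT or LdRos3 expression was quantified by real-time RT-PCR (SYBR green, 2−ΔΔCt method) and reported as an expression index, the ratio to the standard strain LdAG83. A decrease is relative to LdAG83. Values are means of three independent experiments.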
# Leishmania donovani [13] = assay: Antimicrobial activity against Leishmania donovani K135 amastigote; settings: read-out: ED50 (the source's name)
# Leishmania donovani [14] = assay: Decrease in LdMT gene expression in Leishmania donovani K439 by RT-PCR method; in short: as §1
# Leishmania donovani [15] = assay: Antimicrobial activity against Leishmania donovani LdAG83 promastigote; settings: read-out: ED50 (the source's name)
# Leishmania donovani [16] = assay: Decrease in LdMT gene expression in Leishmania donovani K251 by RT-PCR method; in short: as §1
# Leishmania donovani [17] = assay: Decrease in LdRoS3 gene expression in Leishmania donovani K435 by RT-PCR method; in short: as §1
# Leishmania donovani [18] = assay: Decrease in LdMT gene expression in Leishmania donovani K133 by RT-PCR method; in short: as §2
# Leishmania donovani [19] = assay: Antimicrobial activity against Leishmania donovani K149 amastigote; settings: read-out: ED50 (the source's name)
# Leishmania donovani [20] = assay: Antimicrobial activity against Leishmania donovani K135 promastigote; settings: read-out: ED50 (the source's name)
# Leishmania donovani [21] = assay: Antimicrobial activity against Leishmania donovani K498 promastigote; settings: read-out: ED50 (the source's name)
# Leishmania donovani [22] = assay: Decrease in LdMT gene expression in Leishmania donovani K111 by RT-PCR method; in short: as §2
# Leishmania donovani [23] = assay: Decrease in LdMT gene expression in Leishmania donovani K59M20 by RT-PCR method; in short: as §3
# Leishmania donovani [24] = assay: Decrease in LdRoS3 gene expression in Leishmania donovani K192 by RT-PCR method; in short: as §1
# Leishmania donovani [25] = assay: Decrease in LdMT gene expression in Leishmania donovani K131 by RT-PCR method; in short: as §2
# Leishmania donovani [26] = assay: Antimicrobial activity against Leishmania donovani K132 promastigote; settings: read-out: ED50 (the source's name)
# Leishmania donovani [27] = assay: Antimicrobial activity against Leishmania donovani K216 amastigote; settings: read-out: ED50 (the source's name)
# Leishmania donovani [28] = assay: Antimicrobial activity against Leishmania donovani K516 amastigote; settings: read-out: ED50 (the source's name)
# Leishmania donovani [29] = assay: Antimicrobial activity against Leishmania donovani K251 amastigote; settings: read-out: ED50 (the source's name)
# Leishmania donovani [30] = assay: Antimicrobial activity against Leishmania donovani K59 promastigote; settings: read-out: ED50 (the source's name)
# Leishmania donovani [31] = assay: Antimicrobial activity against Leishmania donovani K111 amastigote; settings: read-out: ED50 (the source's name)
# Leishmania donovani [32] = assay: Decrease in LdRoS3 gene expression in Leishmania donovani K429 by RT-PCR method; in short: as §1
# Leishmania donovani [33] = assay: Antimicrobial activity against Leishmania donovani K80 promastigote; settings: read-out: ED50 (the source's name)
# Leishmania donovani [34] = assay: Antimicrobial activity against Leishmania donovani K435 promastigote; settings: read-out: ED50 (the source's name)
# Leishmania donovani [35] = assay: Antimicrobial activity against Leishmania donovani K80 amastigote; settings: read-out: ED50 (the source's name)
# Leishmania donovani [36] = assay: Decrease in LdMT gene expression in Leishmania donovani K435 by RT-PCR method; in short: as §1
# Leishmania donovani [37] = assay: Decrease in LdRoS3 gene expression in Leishmania donovani K417 by RT-PCR method; in short: as §1
# Leishmania donovani [38] = assay: Decrease in LdMT gene expression in Leishmania donovani K192 by RT-PCR method; in short: as §1
# Leishmania donovani [39] = assay: Decrease in LdMT gene expression in Leishmania donovani K417M20 by RT-PCR method; in short: as §3
# Leishmania donovani [40] = assay: Antimicrobial activity against Leishmania donovani K131 amastigote; settings: read-out: ED50 (the source's name)
# Leishmania donovani [41] = assay: Antimicrobial activity against Leishmania donovani K516 promastigote; settings: read-out: ED50 (the source's name)
structure (smiles),measurement,setting,value
CCCCCCCCCCCCCCCCOP(=O)([O-])OCC[N+](C)(C)C [MILTEFOSINE],fold change (FC),Leishmania donovani [1],5.26
same,fold change (FC),Leishmania donovani [2],1.08
same,EC50,Leishmania donovani [3],1.91 µg/mL
same,EC50,Leishmania donovani [4],1.26 µg/mL
same,fold change (FC),Leishmania donovani [5],52.63
same,fold change (FC),Leishmania donovani [6],1.24
same,EC50,Leishmania donovani [7],0.48 µg/mL
same,fold change (FC),Leishmania donovani [8],1.4
same,EC50,Leishmania donovani [9],> 15 µg/mL
same,fold change (FC),Leishmania donovani [10],7.69
same,fold change (FC),Leishmania donovani [11],3.12
same,fold change (FC),Leishmania donovani [12],100
same,EC50,Leishmania donovani [13],0.72 µg/mL
same,fold change (FC),Leishmania donovani [14],4.76
same,EC50,Leishmania donovani [15],1.05 µg/mL
same,fold change (FC),Leishmania donovani [16],7.68
same,fold change (FC),Leishmania donovani [17],4.76
same,fold change (FC),Leishmania donovani [18],1.5
same,EC50,Leishmania donovani [19],1.57 µg/mL
same,EC50,Leishmania donovani [20],0.86 µg/mL
same,EC50,Leishmania donovani [21],1.32 µg/mL
same,fold change (FC),Leishmania donovani [22],3.4
same,fold change (FC),Leishmania donovani [23],13.33
same,fold change (FC),Leishmania donovani [24],1.9
same,fold change (FC),Leishmania donovani [25],2.43
same,EC50,Leishmania donovani [26],0.53 µg/mL
same,EC50,Leishmania donovani [27],0.91 µg/mL
same,EC50,Leishmania donovani [28],2.02 µg/mL
same,EC50,Leishmania donovani [29],1.59 µg/mL
same,EC50,Leishmania donovani [30],1.19 µg/mL
same,EC50,Leishmania donovani [31],0.85 µg/mL
same,fold change (FC),Leishmania donovani [32],8.85
same,EC50,Leishmania donovani [33],1.58 µg/mL
same,EC50,Leishmania donovani [34],1.16 µg/mL
same,EC50,Leishmania donovani [35],1.32 µg/mL
same,fold change (FC),Leishmania donovani [36],2.67
same,fold change (FC),Leishmania donovani [37],5.02
same,fold change (FC),Leishmania donovani [38],0.23
same,fold change (FC),Leishmania donovani [39],11.3
same,EC50,Leishmania donovani [40],0.51 µg/mL
same,EC50,Leishmania donovani [41],1.62 µg/mL
